Assay results taken from article PMC6314015 (Bioorganic & medicinal chemistry, 2018).
Entries after “also recorded” stand apart in the source; their conditions may differ. Blank lines part the entries; values can stand above or below the compound they belong to.

Assays:
[1] = assay type: binding; conditions: for calcein fluorescence upon addition of chelator: 4 μM chelator (2 equivalents), 2 μM calcein-Fe^3+, PBS pH 7.4
Procedure, shortened: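 Fe3+-calcein formed by equilibrating 4 μM ferric ammonium citrate with 4 μM calcein in PBS for 4 h. Compounds were freshly made at 100 μM in PBS pH 7.4; for activation, 100 μM prochelator was incubated with 5 mM H2O2 for 12 h. 2 μM Fe3+-calcein plus 4 μM compound or mixture, 2 h, 25 °C; fluorescence at 485/535 nm. Triplicate wells averaged; calcein-only wells = 100%.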

[2] = 1H NMR characterization of hydrolytic stability in D2O; assay type: physicochemical
Procedure, shortened: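 Prochelator stocks (10 mM in DMSO-d6) diluted to 500 μM in D2O with 5% DMSO-d6, or to 200 μM with 2% DMSO-d6 for one analog. Solutions equilibrated 1 h before 1H NMR. Intact prochelator and isoniazid fraction estimated by integrating the hydrazone-compound aromatic peak against the corresponding isoniazid peak.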

ARPE-19 cells [3] = assay: Cytoprotection against paraquat-induced oxidative damage; assay type: cell-based, human; conditions: 10 mM paraquat, 48 h; for cytoprotection against paraquat damage: prochelators; for cytoprotection against paraquat-induced cell death: chelators, Figure S5
[4] = UV-Vis spectrophotometry of hydrolysis equilibrium in PBS pH 7.4; assay type: physicochemical; conditions: for hydrolysis equilibrium constant K: PBS pH 7.4, equilibrated mixtures at various concentrations; for fold improved hydrolytic stability compared to BSIH: from K values
Procedure, shortened: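 DMSO stocks were diluted into PBS pH 7.4 (100 μM). Spectra were recorded in 1-cm quartz cuvettes every 1 min over 30 min; 100 μM isoniazid + 100 μM aldehyde fragment served as reference. For K, equilibrated solutions at several initial concentrations were read at 263 and 321 nm, and component concentrations were solved from fitted extinction coefficients. K = [INH][FBA]/[prochelator], averaged across concentrations.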

[5] = test system: ARPE-19 retinal pigment epithelial cells; assay: Inherent cytotoxicity, CellTiter-Blue viability; assay type: cell-based, human; conditions: 72 h incubation, up to 100 μM
Procedure, shortened: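 Confluent ARPE-19 cells (DMEM/F12 1:1 with 10% FBS, 37 °C, 5% CO2) were washed three times with MEM. Cells were exposed to prochelators at 5–100 μM final in MEM with up to 1% DMSO for 72 h. Viability measured by CellTiter-Blue; triplicate runs, standard deviation.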

ARPE-19 cells [6] = assay: Cytoprotection against H2O2-induced oxidative damage; assay type: cell-based, human
Procedure, shortened: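 ARPE-19 cells were grown to confluence (DMEM/F12 1:1, 10% FBS, 37 °C, 5% CO2) and washed with MEM. Cells were pretreated 5 h with prochelators or chelators in MEM, then given 200 μM H2O2 (final) and incubated 19 h more. Viability read by CellTiter-Blue, as % of MEM-only control; H2O2-only as negative control; triplicate, SD.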

[7] = Solubility in aqueous buffers; assay type: physicochemical; conditions: aqueous buffer
[8] = cited from earlier work
H9c2 cardiomyoblasts = conditions: after 72 h; cited from earlier work
[9] = comparable solutions (500 μM); cited from earlier work
[10] = cited from earlier work; remark: listed apart in the source
[11] = same concentration (500 μM); cited from earlier work
[12] = pH 7.4, total ligand 10 µM, iron 1 µM; cited from earlier work
[13] = prochelators, 5 h pre-incubation, 200 μM H2O2, viability after 19 h

Structure (SMILES): CC1(C)OB(c2cc3c(cc2/C=N/NC(=O)c2ccncc2)OCO3)OC1(C)C [(MD)BSIH, (E)-N’-((6-(4,4,5,5-tetramethyl-1,3,2-dioxaborolan-2-yl)benzo[d][1,3]dioxol-5-yl)methylene)isonicotinohydrazide]
increase in chelator released compared to BSIH ([1]; after H2O2 activation): 50% | hydrolysis fragments in the equilibrated solution ([2]; 200 μM in D2O, 2% DMSO-d6): 20% | cytoprotection against paraquat damage (ARPE-19 cells [3]): dose-dependent recovery of cell viability | hydrolysis equilibrium constant K, fold lower than parent BSIH [4]: ~ 2 fold | hydrolysis equilibrium constant K [4]: (8.0 ± 0.6) × 10^−6 M | fold improved hydrolytic stability compared to BSIH [4]: 1.9 fold | cytotoxicity [5]: non-toxic | concentration effective for cytoprotection (ARPE-19 cells [6]; [13]): 25 µM

UV-Vis spectrum over time in PBS buffer ([4]; PBS buffer, Figure S3): remains unchanged over time
Structure (SMILES): COc1ccc(/C=N/NC(=O)c2ccncc2)cc1B1OC(C)(C)C(C)(C)O1 [(m-OMe)BIIH, (E)-N’-(4-methoxy-3-(4,4,5,5-tetramethyl-1,3,2-dioxaborolan-2-yl)benzylidene)isonicotinohydrazide]
hydrolysis products by 1H NMR upon dilution in D2O ([2]; 500 μM in D2O, 5% DMSO-d6): no additional peaks corresponding to potential hydrolysis products were observed | cytoprotection from peroxide damage (ARPE-19 cells [6]; [13]): lack of cytoprotection

solubility [7]: ≥ 300 µM
Structure (SMILES): COc1ccc(/C=N/NC(=O)c2cccnc2)c(B2OC(C)(C)C(C)(C)O2)c1 [(m-OMe)BSNH, (E)-N’-(4-methoxy-2-(4,4,5,5-tetramethyl-1,3,2-dioxaborolan-2-yl)benzylidene)nicotinohydrazide]

solubility [7]: ≤ 50 µM
Structure (SMILES): COc1ccc(/C=N/NC(=O)c2ccncc2)c(O)c1 [(m-OMe)SIH]

solubility [7]: ≥ 300 µM
Structure (SMILES): COc1ccc(/C=N/NC(=O)c2cccnc2)c(O)c1 [(m-OMe)SNH, (E)-N’-(2-hydroxy-4-methoxybenzylidene)nicotinohydrazide]
calcein fluorescence upon addition of chelator [1]: more than 90%

INH at equilibrium ([2]; 500 μM in D2O, 5% DMSO-d6, 1 h equilibration): 15% | hydrolysis equilibrium constant K [4]: (1.1 ± 0.1) × 10^−5 M | fold improved hydrolytic stability compared to BSIH [4]: 1.3 fold
Structure (SMILES): COc1ccc(B2OC(C)(C)C(C)(C)O2)c(/C=N/NC(=O)c2ccncc2)c1 [(p-OMe)BSIH, (E)-N’-(5-methoxy-2-(4,4,5,5-tetramethyl-1,3,2-dioxaborolan-2-yl)benzylidene)isonicotinohydrazide]
increase in H2O2-dependent conversion rate relative to the m-Cl compound [8]: ~5 fold | concentration effective for cytoprotection (ARPE-19 cells [6]; [13]): 25 µM

Structure (SMILES): COc1ccc(O)c(/C=N/NC(=O)c2ccncc2)c1 [(p-OMe)SIH, (E)-N’-(2-hydroxy-5-methoxybenzylidene)isonicotinohydrazide]
calcein fluorescence upon addition of chelator [1]: more than 90% | cytoprotection against paraquat-induced cell death (ARPE-19 cells [3]): ~ 40%

Structure (SMILES): C/C(=N\NC(=O)c1ccncc1)c1ccccc1OCc1ccc(B2OC(C)(C)C(C)(C)O2)cc1 [BHAPI]
TC50 (H9c2 cardiomyoblasts): 37.1 ± 7.7 µM

Structure (SMILES): CC1(C)OB(c2ccccc2/C=N/NC(=O)c2ccncc2)OC1(C)C [BSIH, (E)-N’-(2-(4,4,5,5-tetramethyl-1,3,2-dioxaborolan-2-yl)benzylidene)isonicotinohydrazide]
intact prochelator at equilibrium [9]: 80% | stability in plasma ([10]; 10 h incubation in plasma): little degradation | cytoprotection against paraquat damage (ARPE-19 cells [3]): failed to protect cells from paraquat damage; also recorded: lack of cytoprotection | cytotoxicity [5]: non-toxic | SIH generated from peroxide activation [11]: 51%

Structure (SMILES): CNC(=S)N/N=C/c1ccccc1B1OC(C)(C)C(C)(C)O1 [BSMTH, (E)-N-methyl-2-(2-(4,4,5,5-tetramethyl-1,3,2-dioxaborolan-2-yl)benzylidene)hydrazine-1-carbothioamide]
cytoprotection against paraquat damage (ARPE-19 cells [3]): lack of cytoprotection | cytoprotection from peroxide damage (ARPE-19 cells [6]; [13]): lack of cytoprotection; also recorded: ineffective

Structure (SMILES): CC1(C)OB(c2ccccc2/C=N/NC(=S)Nc2ccccc2)OC1(C)C [BSPTH, (E)-N-phenyl-2-(2-(4,4,5,5-tetramethyl-1,3,2-dioxaborolan-2-yl)benzylidene)hydrazine-1-carbothioamide]
cytoprotection against paraquat damage (ARPE-19 cells [3]): lack of cytoprotection | cytoprotection from peroxide damage (ARPE-19 cells [6]; [13]): modest cellular protection

Structure (SMILES): O=C(O)CN(CC(=O)O)Cc1cc2c(cc1O)Oc1cc(O)c(CN(CC(=O)O)CC(=O)O)cc1C21OC(=O)c2ccccc21 [Calcein]
pFe [12]: 20.3

Structure (SMILES): C/C(=N\NC(=O)c1ccncc1)c1ccccc1O [HAPI, (E)-N’-(1-(2-hydroxyphenyl)ethylidene)isonicotinohydrazide, reference compound]
cytoprotection against paraquat-induced cell death (ARPE-19 cells [3]): ~ 40%

Structure (SMILES): O=C(N/N=C/c1ccccc1O)c1ccncc1 [SIH, (E)-N’-(2-hydroxybenzylidene)isonicotinohydrazide]
stability in buffer ([10]; buffer at pH 7.4): remains intact | stability in cell culture media and plasma ([10]; cell culture media and plasma): degrades within hours | cytoprotection against paraquat-induced cell death (ARPE-19 cells [3]): ~ 40%

Structure (SMILES): CNC(=S)N/N=C/c1ccccc1O [SMTH, (E)-2-(2-hydroxybenzylidene)-N-methylhydrazine-1-carbothioamide]
calcein fluorescence upon addition of chelator [1]: no effect on the quenched signal | cytoprotection against paraquat-induced cell death (ARPE-19 cells [3]): failed to protect cells | cytoprotection from peroxide damage (ARPE-19 cells [6]; chelators, H2O2-stressed cells, Figure S4): no protective effect

Structure (SMILES): Oc1ccccc1/C=N/NC(=S)Nc1ccccc1 [SPTH, (E)-2-(2-hydroxybenzylidene)-N-phenylhydrazine-1-carbothioamide]
calcein fluorescence upon addition of chelator [1]: failed to fully restore calcein emission | cytoprotection against paraquat-induced cell death (ARPE-19 cells [3]): ~ 40%
